Results on 18 molecules are retold here after ChEMBL document CHEMBL1135907, “Novel 5-substituted 2,4-thiazolidinedione and 2,4-oxazolidinedione derivatives as insulin sensitizers with antidiabetic activities” (J Med Chem, 2002).

pEC50: −log10 of the molar value. A value given as a limit tells only on which side of the number the result lay.

Test system in one assay: not listed separately
The assay can be described thus: Plasma lipid-lowering activity at a dosage of 0.005% in the diet in KKA(y) mice. Type of assay: functional, Mus musculus.
Conditions: not given
In short, it runs like this: (§1)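 KKAy mice (9–13 weeks old), five per group, on powdered CE-2 diet containing compound at 0.001, 0.005 or 0.01% for 4 d. Plasma triglyceride from orbital-vein blood measured enzymatically and reported as maximum percent reduction from control; Dunnett's test; less than 10% reduction flagged.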
For the molecule `Cc1oc(-c2ccccc2)nc1CCCc1ccc(CCCC2OC(=O)NC2=O)cc1` (stereo not drawn), the Activity was determined as 19.

As for `Cc1oc(-c2ccccc2)nc1COc1ccc(CCCC2OC(=O)NC2=O)cn1` (stereo not drawn), the Activity is 82.

Consider `Cc1oc(-c2ccccc2)nc1COc1ccc(CCCCC2OC(=O)NC2=O)cc1` (stereo not drawn), for which the Activity is recorded as 51.

Consider `Cc1sc(-c2ccccc2)nc1COc1ccc(CCCC2OC(=O)NC2=O)cc1` (stereo not drawn), for which the Activity came out at 58.

For the molecule `COc1cc(CCCC2OC(=O)NC2=O)ccc1OCc1nc(-c2ccccc2)oc1C` (stereo not drawn), the Activity was 75.

`Cc1oc(-c2ccccc2)nc1CCCOc1ccc(CC2OC(=O)NC2=O)cc1` (stereo not drawn) returned an Activity of 25.

The molecule `Cc1oc(-c2ccccc2)nc1CCC(=O)c1ccc(CCCC2OC(=O)NC2=O)cc1` (stereo not drawn) gave an Activity of 17.

Molecule `Cc1oc(-c2ccccc2)nc1CCOc1ccc(CCCC2OC(=O)NC2=O)cc1` (stereo not drawn) had an Activity of 41.

As to `Cc1oc(-c2cc3ccccc3o2)nc1COc1ccc(CCCC2OC(=O)NC2=O)cc1` (stereo not drawn), the Activity is 71.

Take `Cc1oc(-c2ccccc2)nc1COc1ccc(CCCC2SC(=O)NC2=O)cc1` (stereo not drawn): the Activity is 37.

Take `Cc1oc(-c2ccccc2)nc1COc1ccc(CCCCCC2OC(=O)NC2=O)cc1` (stereo not drawn): the Activity stood at 59.

Test system in another assay: not listed separately
The assay is described as follows: Plasma glucose-lowering activity at a dosage of 0.005% in the diet in KKA(y) mice. Type of assay: functional, Mus musculus.
Conditions: not given
In short, it runs like this: (§2)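 KKAy mice (9–13 weeks old), five per group, grouped by blood glucose after 3 d on powdered CE-2 chow. Dietary admixture at 0.001, 0.005 or 0.01% for 4 d, food and water ad libitum. Orbital-vein plasma glucose measured enzymatically and expressed as maximum percent reduction versus control; Dunnett's test.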
Regarding `COc1cc(CCCC2OC(=O)NC2=O)ccc1OCc1nc(-c2ccco2)oc1C` (single isomer, unassigned; (-)), the Activity was less than 10.

Molecule `O=C1NC(=O)C(CCCc2ccc(OCc3coc(-c4ccccc4)n3)cc2)O1` (stereo not drawn) gave an Activity of 44.

`Cc1oc(-c2ccccc2)nc1CCCc1ccc(CCCC2OC(=O)NC2=O)cc1` (stereo not drawn) registered an Activity of 22.

In turn, `Cc1oc(-c2ccccc2)nc1COc1ccc(CCCC2OC(=O)NC2=O)cn1` (stereo not drawn) gave an Activity of 54.

In turn, `Cc1oc(-c2ccccc2)nc1COc1ccc(CCCCC2OC(=O)NC2=O)cc1` (stereo not drawn) gave an Activity of 43.

As for `Cc1sc(-c2ccccc2)nc1COc1ccc(CCCC2OC(=O)NC2=O)cc1` (stereo not drawn), the Activity was 43.

Consider `Cc1oc(-c2cccc3ccccc23)nc1COc1ccc(CCCC2OC(=O)NC2=O)cc1` (stereo not drawn), for which the Activity is given as 23.

`Cc1oc(-c2ccccc2)nc1COc1ccccc1CCCC1OC(=O)NC1=O` (stereo not drawn) showed an Activity of 11.

Consider `COc1cc(CCCC2OC(=O)NC2=O)ccc1OCc1nc(-c2ccccc2)oc1C` (stereo not drawn), for which the Activity was determined as 61.

Molecule `Cc1oc(-c2ccccc2)nc1CCCOc1ccc(CC2OC(=O)NC2=O)cc1` (stereo not drawn) showed an Activity of 30.

On to `Cc1oc(-c2ccccc2)nc1CCC(=O)c1ccc(CCCC2OC(=O)NC2=O)cc1` (stereo not drawn), for which the Activity came to 32.

In the case of `Cc1oc(-c2ccccc2)nc1CCOc1ccc(CCCC2OC(=O)NC2=O)cc1` (stereo not drawn), the Activity is reported as 49.

Take `Cc1oc(-c2cc3ccccc3o2)nc1COc1ccc(CCCC2OC(=O)NC2=O)cc1` (stereo not drawn): the Activity was 47.

Molecule `Cc1oc(-c2ccccc2)nc1COc1ccc(CCCC2SC(=O)NC2=O)cc1` (stereo not drawn) came in with an Activity of 48.

Take `Cc1oc(-c2ccccc2)nc1COc1cccc(CCCC2OC(=O)NC2=O)c1` (stereo not drawn): the Activity is recorded as 32.

As for `Cc1oc(-c2ccccc2)nc1COc1ccc(CCCCCC2OC(=O)NC2=O)cc1` (stereo not drawn), the Activity was 45.

Test system in the next assay: not listed separately
The assay is described as follows: Plasma lipid-lowering activity at a dosage of 0.001% in the diet in KKAy mice. In kind it is functional, Mus musculus.
Conditions: not given
In short, it runs like this: as §1
`COc1cc(CCCC2OC(=O)NC2=O)ccc1OCc1nc(-c2ccco2)oc1C` (single isomer, unassigned; (-)) yielded an Activity of less than 10.

Take `COc1cc(CCCC2OC(=O)NC2=O)ccc1OCc1nc(-c2ccco2)oc1C` (stereo in doubt; (+)-64): the Activity came out at 32.

`Cc1oc(-c2ccccc2)nc1COc1ccc(CCCC2OC(=O)NC2=O)cn1` (stereo not drawn) showed an Activity of 69.

`Cc1sc(-c2ccccc2)nc1COc1ccc(CCCC2OC(=O)NC2=O)cc1` (stereo not drawn): the Activity worked out at 17.

Consider `Cc1oc(-c2ccccc2)nc1CCOc1ccc(CCCC2OC(=O)NC2=O)cc1` (stereo not drawn), for which the Activity is 26.

As to `Cc1oc(-c2cc3ccccc3o2)nc1COc1ccc(CCCC2OC(=O)NC2=O)cc1` (stereo not drawn), the Activity amounted to 12.

For `Cc1oc(-c2ccccc2)nc1COc1ccc(CCCC2SC(=O)NC2=O)cc1` (stereo not drawn), the Activity is less than 10.

Test system in another assay: not listed separately
The assay can be described thus: Plasma glucose-lowering activity at a dosage of 0.001% in the diet in KKAy mice. In kind it is functional, Mus musculus.
Conditions: not given
In short, it runs like this: as §2
`COc1cc(CCCC2OC(=O)NC2=O)ccc1OCc1nc(-c2ccco2)oc1C` (stereo in doubt; (+)-64): the Activity is reported as 45.

Take `Cc1oc(-c2ccccc2)nc1COc1ccc(CCCC2OC(=O)NC2=O)cn1` (stereo not drawn): the Activity stood at 53.

Molecule `Cc1sc(-c2ccccc2)nc1COc1ccc(CCCC2OC(=O)NC2=O)cc1` (stereo not drawn) yielded an Activity of 15.

Take `COc1cc(CCCC2OC(=O)NC2=O)ccc1OCc1nc(-c2ccccc2)oc1C` (stereo not drawn): the Activity turned out to be 48.

Turning to `Cc1oc(-c2ccccc2)nc1CCOc1ccc(CCCC2OC(=O)NC2=O)cc1` (stereo not drawn), the Activity is 11.

For the molecule `Cc1oc(-c2cc3ccccc3o2)nc1COc1ccc(CCCC2OC(=O)NC2=O)cc1` (stereo not drawn), the Activity was 27.

Regarding `Cc1oc(-c2ccccc2)nc1COc1ccc(CCCC2SC(=O)NC2=O)cc1` (stereo not drawn), the Activity is reported as less than 10.

Test system in another assay: not listed separately
The assay can be described thus: Plasma lipid-lowering activity at a dosage of 0.01% in the diet in KKAy mice. In kind it is functional, Mus musculus.
Conditions: not given
The gist of the method:
as §1
Molecule `Cc1oc(-c2ccccc2)nc1COc1ccccc1CCCC1OC(=O)NC1=O` (stereo not drawn) registered an Activity of 33.

In turn, `Cc1oc(-c2ccccc2)nc1COc1cccc(CCCC2OC(=O)NC2=O)c1` (stereo not drawn) had an Activity of 47.

A further assay deals with T1, RXR alpha/PPAR gamma (Homo sapiens, UniProt P19793+P37231).
T1 sequence (P37231 whole entry): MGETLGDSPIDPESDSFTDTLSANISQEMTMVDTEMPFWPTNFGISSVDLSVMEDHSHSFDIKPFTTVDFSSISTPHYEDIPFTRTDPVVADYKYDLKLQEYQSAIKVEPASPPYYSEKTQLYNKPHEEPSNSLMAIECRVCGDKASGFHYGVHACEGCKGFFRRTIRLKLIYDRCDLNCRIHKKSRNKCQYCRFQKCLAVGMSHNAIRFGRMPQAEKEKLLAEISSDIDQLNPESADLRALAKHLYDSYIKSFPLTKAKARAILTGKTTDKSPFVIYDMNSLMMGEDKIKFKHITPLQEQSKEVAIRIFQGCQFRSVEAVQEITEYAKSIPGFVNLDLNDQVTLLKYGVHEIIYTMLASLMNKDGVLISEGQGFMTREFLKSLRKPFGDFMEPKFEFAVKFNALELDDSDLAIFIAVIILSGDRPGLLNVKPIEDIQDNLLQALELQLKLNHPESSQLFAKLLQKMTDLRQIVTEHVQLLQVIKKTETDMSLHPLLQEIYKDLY
T1 sequence (P19793 whole entry): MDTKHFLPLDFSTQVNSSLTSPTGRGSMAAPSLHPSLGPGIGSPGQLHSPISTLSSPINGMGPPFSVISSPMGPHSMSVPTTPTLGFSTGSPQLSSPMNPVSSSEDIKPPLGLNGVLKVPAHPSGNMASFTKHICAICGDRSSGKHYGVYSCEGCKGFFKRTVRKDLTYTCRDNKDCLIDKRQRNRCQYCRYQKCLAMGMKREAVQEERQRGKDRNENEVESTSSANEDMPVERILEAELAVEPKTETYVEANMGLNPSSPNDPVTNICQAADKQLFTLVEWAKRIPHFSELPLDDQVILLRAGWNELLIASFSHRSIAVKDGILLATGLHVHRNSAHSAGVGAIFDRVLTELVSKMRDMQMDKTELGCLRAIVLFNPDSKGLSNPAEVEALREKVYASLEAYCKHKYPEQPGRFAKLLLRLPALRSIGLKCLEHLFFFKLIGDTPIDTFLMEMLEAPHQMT
The assay is described as follows: Transcriptional activation in COS cells expressing PPAR gamma and RXR alpha.
Conditions: not given
In turn, `COc1cc(CCCC2OC(=O)NC2=O)ccc1OCc1nc(-c2ccco2)oc1C` (single isomer, unassigned; (-)) showed a pEC50 of 7.45.

In turn, `COc1cc(CCCC2OC(=O)NC2=O)ccc1OCc1nc(-c2ccco2)oc1C` (stereo in doubt; (+)-64) gave a pEC50 of 8.05.

`Cc1oc(-c2ccccc2)nc1COc1ccc(CCCC2OC(=O)NC2=O)cn1` (stereo not drawn) gave a negative logarithm of the EC50 (pEC50) of 7.78.

Molecule `Cc1sc(-c2ccccc2)nc1COc1ccc(CCCC2OC(=O)NC2=O)cc1` (stereo not drawn) gave a pEC50 of 6.09.

For another assay, the species on record is Rattus norvegicus. The assay can be described thus: Effective dose for 25% reduction in plasma glucose-lowering activity in Wistar fatty rats.
Conditions: not given
Type of assay: functional. The gist of the method:
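Wistar fatty rats (10–15 weeks old), five per group, allocated by plasma glucose and triglyceride. Oral dosing by stomach tube once daily for 6 d at three doses, suspended in 0.5% methyl cellulose; CE-2 pellets and water ad libitum. Tail-vein plasma glucose measured; ED25 taken from the three-dose response by linear regression.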
`COc1cc(CCCC2OC(=O)NC2=O)ccc1OCc1nc(-c2ccco2)oc1C` (single isomer, unassigned; (-)): the ED25 came out at 0.362 mg/kg/day.

In turn, `COc1cc(CCCC2OC(=O)NC2=O)ccc1OCc1nc(-c2ccco2)oc1C` (stereo in doubt; (+)-64) came in with an ED25 of 0.05 mg/kg/day.

The same assay, now with this note: Rattus norvegicus, Plasma; read-out: ED25.
For the molecule `Cc1oc(-c2ccccc2)nc1COc1ccc(CCCC2OC(=O)NC2=O)cn1` (stereo not drawn), the ED25 was determined as 0.048 mg/kg/day.

Turning to `Cc1sc(-c2ccccc2)nc1COc1ccc(CCCC2OC(=O)NC2=O)cc1` (stereo not drawn), the ED25 was determined as 0.5 mg/kg/day.

The species named for a further assay is Mus musculus. The assay is described as follows: Effective dose for 25% reduction in plasma lipid-lowering activity in KKAy mice. Type of assay: functional.
Conditions: not given
In short, it runs like this:
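Male/female not stated; KKAy mice, 9–13 weeks old, fed powdered CE-2 chow 3 d, grouped (five per group) by blood glucose. Compounds given as dietary admixture at three levels (0.01, 0.005 or 0.001% in diet) for 4 d. Orbital-vein plasma triglyceride measured enzymatically as % reduction vs control; dose (mg/kg/d) from food intake and body weight; ED25 by linear regression.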
Molecule `CC1(COc2ccc(CC3SC(=O)NC3=O)cc2)CCCCC1` (stereo not drawn) [CIGLITAZONE] had an ED25 of 25 mg/kg/day.

The species entered for the next assay is Mus musculus. The assay can be described thus: Effective dose for 25% reduction in plasma glucose-lowering activity of KKAy mice. In kind it is functional.
Conditions: not given
The gist of the method:
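KKAy mice (9–13 weeks old), five per group, allocated by blood glucose after 3 d on powdered CE-2 chow. Compounds given as dietary admix at three levels chosen from first screening, 4 d ad libitum. Orbital-vein plasma glucose assayed enzymatically. Dose in mg/kg/d computed from food intake and body weight; ED25 derived by linear regression.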
In turn, `Cc1oc(-c2ccccc2)nc1CCOc1ccc(CCCC2OC(=O)NC2=O)cc1` (stereo not drawn) came in with an ED25 of 2.91 mg/kg/day.

A word on the pEC50: it is the negative decadic logarithm of the EC50, by convention in mol/L.
